# Compounds with a hit are over-represented: about 6.1% of the library has one in this group of screens.
# Yeast lifespan up = compounds extending yeast replicative lifespan, primary screen, S. cerevisiae, OD615; 130,000 tested, 0.68% active; S. cerevisiae growth with nicotinamide; deaD strain in restrictive glucose medium; inhibition of the nicotinamide effect, % at 10 µM; AID 775, 2007;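 active = inhibition above a set limit, placed 3 SD over the median of all compounds, cut at about 26% in these data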;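 note: 0% = nicotinamide-treated wells and 100% = cells grown without nicotinamide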
#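 System: DeaD-strain S. cerevisiae / Buffer or medium: CSMM-D, restrictive glucose (dextrose) synthetic minimal medium / Probe or stimulus: nicotinamide, 1.5 mM, co-present with compound / Compound: one concentration, 10 µM, DMSO 0.25% / Incubation: 48 h compound exposure at 30 °C, humidified / Technique: optical density (absorbance) at 615 nm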
# Measles CPE = compounds protecting cells from measles virus cytopathic effect, primary screen, measles RdRp inhibitor project, single point, MLSMR library, absorbance | Measles virus-infected cells, CPE protection | protection (pct of control), % at 4 µM | 140,000 tested, 1.5% active | AID 841, 2007; in the data active = protection mostly above about 24%, no sharp cut-off; inactive = mostly below about 26%
# BB579 growth dn = growth inhibitors of yeast BB579 in restrictive medium, primary screen, yeast lifespan-shortening project, S. cerevisiae | OD615, 48 h | inhibition, % at 10 µM | 140,000 tested, 0.51% active | AID 804, 2007;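 active = inhibition above a set limit, 3 SD over the mean compound inhibition, cut at about 44% in these data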
#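 Test system: DeaD yeast strain BB579 / Buffer or medium: restrictive glucose-based CSMM-D medium / Doses: single 10 µM dose / Schedule: 4 h cell preincubation, 48 h compound exposure, 30 °C humidified / Technique: culture absorbance at 615 nm / Controls: amphotericin B positive control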
# RAM network inh = inhibitors of the yeast RAM network, primary screen, dse1pr::URA3 reporter, 5-FOA selection; inhibition, % at 50 µM; S. cerevisiae dse1pr::URA3 reporter, 5-FOA growth OD615, 2 d; analog-sensitive cbk1-as2 kinase mutant strain; 190,000 tested, 1.8% active;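 active = inhibition above a set limit, 3 SD over mean compound inhibition, cut at about 8.4% in these data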;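 note: 0% = DMSO-only wells with no growth and 100% = 10 µM 1-NA-PP1 full growth; inhibition rescues growth on 5-FOA so higher OD means more RAM inhibition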
# WT yeast gro inh = growth inhibition of WT strain, primary screen, mitochondrial fusion inhibitor project, WT and mutant strains, chemical genetic. mitochondrial fusion phenotypic screen. inhibition, % at 10 µM. 190,000 tested, 2.1% active. AID 1362, 2008; in the data active = inhibition above about 58%; tested in S. cerevisiae
# DAT uptake mod = changed hDAT dopamine uptake under cocaine IC80, either direction, primary screen, cocaine antagonist project, cell-based, LLC-PK1 hDAT, [14C]-dopamine uptake, MLSMR. Sodium-dependent dopamine transporter (Homo sapiens), Q01959. LLC-PK1 hDAT cells, [14C]-dopamine uptake with cocaine IC80; actives deviate in either direction. B-score at 10 µM. 110,000 tested, 1.3% active. AID 449768, 2010;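 active = Z score or B-score, a plate-position-corrected score, falls beyond the plate's 99.7% confidence bounds, in either direction; inactive = both scores lie inside the 99.7% bounds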;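 note: scored against the spread of the other compound wells on the same plate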
# Target sequence (Q01959 whole entry, looked up): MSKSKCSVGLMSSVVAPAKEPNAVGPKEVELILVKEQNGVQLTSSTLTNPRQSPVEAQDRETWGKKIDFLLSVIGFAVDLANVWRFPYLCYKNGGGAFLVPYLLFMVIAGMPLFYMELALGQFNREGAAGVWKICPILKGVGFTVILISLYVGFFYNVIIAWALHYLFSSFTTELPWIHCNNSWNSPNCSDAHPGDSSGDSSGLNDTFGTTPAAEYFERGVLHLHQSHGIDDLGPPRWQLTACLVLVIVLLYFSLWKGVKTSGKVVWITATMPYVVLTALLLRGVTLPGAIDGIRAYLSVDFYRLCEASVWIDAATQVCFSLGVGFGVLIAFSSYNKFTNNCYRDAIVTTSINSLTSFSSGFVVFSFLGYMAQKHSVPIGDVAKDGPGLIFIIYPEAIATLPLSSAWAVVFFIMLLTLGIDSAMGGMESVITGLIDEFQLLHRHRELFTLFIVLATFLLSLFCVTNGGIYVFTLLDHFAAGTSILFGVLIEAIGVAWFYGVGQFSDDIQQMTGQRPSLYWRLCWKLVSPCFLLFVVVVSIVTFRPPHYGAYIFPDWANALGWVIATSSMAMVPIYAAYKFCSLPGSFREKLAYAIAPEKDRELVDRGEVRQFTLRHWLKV
# * hit, by the source's call; nt = no result shown.
SMILES,Yeast lifespan up,Measles CPE,BB579 growth dn,RAM network inh,WT yeast gro inh,DAT uptake mod
COc1ccc2oc(=O)c(C(=O)N3CCN(c4ccccc4C)CC3)cc2c1,-8,19,-21,-1,-51,1.6
CCOC(=O)c1nc(Nc2ccc(Nc3ccccc3)cc2)c2ccccc2n1,nt,nt,nt,3,72*,nt
CCCNC(=S)Nc1ccc2nc(-c3ccccn3)c(-c3ccccn3)nc2c1,-5,4,-41,-1,72*,nt
CCc1nnc(NC(=O)CSc2nc(C3CCCCC3)nc3ccccc23)s1,7,18,-67,10*,31,0.25
NC(=O)NCCC1=CCCCC1,-2,0,-24,1,59*,nt
Cc1nccn1-c1ccc(C(F)(F)F)cc1NC=O,3,3,-80,2,-49,-0.3
Cc1cc(NC(=O)COc2ccc(Cl)cc2Cl)n(-c2ccccc2)n1,-22,7,-26,8.6*,-1,-0.067
COc1cccc(-n2c(Cc3cc(=O)[nH]c(=O)[nH]3)nnc2SCc2cccnc2)c1,-3,44*,-6,1,12,0.049
CC(C)(C)n1nnnc1C(c1cccs1)N(Cc1cccnc1)Cc1ccco1 (stereo not given),-1,15,-83,0,-17,0.42
COC(=O)c1ccc(C(=O)OC)c(NC(=O)CSCc2ccccc2Br)c1,-8,14,-14,11*,3,-0.78
CC[n+]1c(-c2ccc(C)cc2)csc1Nc1c(C)n(C)n(-c2ccccc2)c1=O,-2,30*,-33,1,10,nt
COc1ccc(NC(=O)c2cc(-c3ccccc3Cl)no2)cc1,-22,31,-18,1,85*,-0.78
C=CCn1c(COc2cccc(C)c2)nnc1SCn1nnc2ccccc2c1=O,0,6,-13,-1,-2,nt
CC(C)(C)C1CCc2c(sc(NC(=O)c3cccs3)c2C(=O)N2CCCCC2)C1 (stereo not given),-1,11,-47,5,62*,-0.66
O=C(Nc1ccccc1)Nc1ccc(C(=O)N2CCCC2)cc1,nt,nt,nt,1,62*,nt
CCCOc1ccc(N2C(=O)C3ON(c4ccccc4)C(CCC)C3C2=O)cc1 (stereo not given),-7,25*,-22,2,5,-0.62
COc1cccc(CNC(=O)C(c2ccc(Cl)cc2)C(C)C)c1 (stereo not given),0,9,-17,0,12,nt
Cc1ccc2nc(N(CCCN(C)C)C(=O)c3sc4ccccc4c3Cl)sc2c1,-2,7,31,0,89*,nt
Cc1cc(C)c2oc(C(=O)Nc3ccc(S(=O)(=O)N4CCC(C)CC4)cc3)cc(=O)c2c1,-1,56*,-12,5,13,nt
COc1ccc(C)cc1NC(=O)CSc1nnc(-c2ccccn2)n1Cc1ccco1,-18,8,-33,3,11,-0.13
Cc1cc(/C=C2/NC(=O)N(Cc3ccccc3F)C2=O)c(C)n1C,27*,15,-55,1,-1,nt
CC(=O)c1c(C)[nH]c(C(=O)Nc2nc(-c3ccc(-c4ccccc4)cc3)cs2)c1C,-6,8,-11,4,12,nt
CCCCC[C@H](O)/C=C/[C@H]1C=CC(=O)[C@@H]1C/C=C\CCCC(=O)O,-2,48,-25,5,-2,0.17
CCNS(=O)(=O)c1ccc(CCC(=O)Nc2cc(Cl)ccc2Oc2ccccc2)cc1,-14,3,-32,11*,30,0.14
COc1cccc2c1C(=O)c1c(O)c3c(c(O)c1C2=O)C[C@@](O)(C(C)=O)C[C@@H]3O[C@H]1C[C@H](N)[C@H](O)[C@H](C)O1,-1,-1,39,-2,67*,nt
SMILES,Yeast lifespan up,Measles CPE,BB579 growth dn,RAM network inh,WT yeast gro inh,DAT uptake mod
Cc1cccc(/C=N/NC(=O)c2ccc(Br)cc2)c1,-2,12,-42,2,-7,nt
CCOC(=O)c1cccc(NC(=O)C2CCCN(S(=O)(=O)c3c(C)n[nH]c3C)C2)c1 (stereo not given),-8,5,-33,5,-8,-0.28
Cc1ccc(CSc2ncnc3c2cnn3-c2ccccc2)cc1,2,2,-28,7,-29,nt
Cc1ccc(C2=NCN(c3ccc(C(=O)O)cc3)C(=S)N2)cc1,nt,nt,nt,5,-5,nt
Cn1c(O)c(N=NC(=O)c2ccccc2O)c2ccccc21,nt,nt,nt,4,9,nt
COc1ccc(NC(=S)NC(=O)c2ccccc2Cl)cc1,nt,nt,nt,0,-4,nt
CSC1=N/C(=C\c2cccnc2)C(=O)N1c1ccccc1,-8,2,-25,-1,-9,nt
CCOc1cc(/C=C/C(=O)O)ccc1OCc1ccccc1,nt,nt,nt,4,19,nt
OCCSc1c(F)c(SCCO)c(SCCO)c(F)c1SCCO,-3,8,4,2,5,-0.46
O=C(Nc1ccccc1C(=O)N/N=C/c1ccncc1)c1ccccc1,nt,nt,nt,2,77*,nt
CN(C)S(=O)(=O)c1cccc(NC(=S)NN=C(Cc2ccccc2)Cc2ccccc2)c1,-3,6,-8,10*,2,nt
CCn1c(=O)c(C(=O)NNS(=O)(=O)c2ccc(Cl)cc2)c(O)c2ccccc21,28*,3,-30,1,29,nt
CCN(c1ccccc1)S(=O)(=O)c1ccc(F)cc1,-12,19,-14,0,10,0.11
Cc1cc(Br)ccc1OCC(=O)NNC(=O)c1cnccn1,-5,37*,-1,0,13,nt
COc1ccc(/C=c2/sc3n(c2=O)C(c2ccccc2OC)C2=C(N=3)c3ccccc3CC2)cc1O (stereo not given),-12,5,-33,9.5*,5,-0.45
COC(=O)c1sc2nc(N3CCCCC3)c3c(c2c1N)CCCC3,-12,5,-21,4,33,1.8
Clc1ccc(CCNc2nc3ccccc3s2)cc1,-27,14,68*,2,3,-0.8
N#Cc1nc(-c2ccc(OCc3ccccc3)cc2)oc1NCc1cccnc1,-23,5,-48,7,8,-0.14
COc1cc(NC(=S)NNC(=O)C(C)(C)O)cc(OC)c1,nt,nt,nt,1,-1,nt
Cc1cccc(NC(=S)NCCC(c2ccccc2)c2ccccc2)c1,2,15,32,7,69*,nt
Cc1nonc1NC(=O)OC1CCCCC1,9,6,-23,1,-2,-1.1
COc1ccc(C(=O)C(c2ccccc2)N2CCOCC2)cc1 (stereo not given),-4,8,-40,1,12,-0.4
CCOC(=O)c1cnc2ccc(OC)cc2c1Nc1ccc2c(c1)OCCO2,-26,3,12,1,77*,-0.13
O=C(COC(=O)CC1c2ccccc2CCN1S(=O)(=O)c1ccc(F)cc1)Nc1ccccc1 (stereo not given),2,5,5,8.6*,8,nt
